The source made the active and inactive calls. The calls are words filed in the database; no cut-off is given here.
Assays:
HeLa [1] = experiment: Antiproliferative activity against human HeLa cells assessed as inhibition of cell growth incubated for 24 hrs by MTT assay; type: functional, cell-based
Summary of the method: (§1)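 Cells kept in DMEM with 10% FBS and 1% antibiotic-antimycotic at 37 °C and 5% CO2. Seeded at 8 × 10^3 cells per 100 μL and left 24 h, then exposed 24 h to 5, 10, 20, 50 or 100 μM. MTT at 0.5 mg/mL in HBSS was added for 2–4 h at 37 °C in the dark. Formazan was dissolved in DMSO, A570 was read, and IC50 was derived.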

HeLa [2] = experiment: Induction of apoptosis in human HeLa cells assessed as increase in caspase-9 activation at 7 to 11 uM by fluorometric assay; type: functional, cell-based; conditions: dose 7-11 µM
Summary of the method: (§2)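 HeLa seeded at 3 × 10^6 in 6-well plates, treated at 7 and 11 μM; caspase-3, -8 and -9 activity each measured by fluorometric kit per manufacturer's protocol; fluorescence read at ex 400 nm / em 505 nm; fold change versus control; mean ± SD.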

SiHa = experiment: Antiproliferative activity against human SiHa cells assessed as inhibition of cell growth incubated for 24 hrs by MTT assay; type: functional, cell-based
Summary of the method: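 Cervical squamous carcinoma cells were seeded at 8 × 10^3 cells per 100 μL and incubated 24 h before compound was added (5–100 μM). After 24 h exposure, cells were washed and given 0.5 mg/mL MTT in HBSS for 2–4 h at 37 °C in the dark. Formazan was solubilised in DMSO, absorbance read at 570 nm, and IC50 determined.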

HeLa [3] = experiment: Induction of apoptosis in human HeLa cells assessed as proportion of late apoptotic cells at 7 uM by AnnexinV-FITC/PI staining based FACS analysis (reference value: 14.5%); type: functional
HeLa [4] = experiment: Induction of apoptosis in human HeLa cells assessed as proportion of late apoptotic cells at 11 uM by AnnexinV-FITC/PI staining based FACS analysis (reference value: 14.5%); type: functional
HeLa [5] = experiment: Induction of cell cycle arrest in human HeLa cells assessed as proportion of cell accumulation at S phase at 7 uM by propidium iodide staining based flow cytometry (reference value: 15.9%); type: functional
HeLa [6] = experiment: Induction of apoptosis in human HeLa cells assessed as fold increase in caspase-3 activation at 7 to 11 uM by fluorometric assay relative to control; type: functional; conditions: dose 7-11 µM; summary of the method: as §2
HeLa [7] = experiment: Induction of cell cycle arrest in human HeLa cells assessed as proportion of cell accumulation at G1 phase at 7 uM by propidium iodide staining based flow cytometry (reference value: 67.7%); type: functional
HeLa [8] = experiment: Inhibition of colony formation in human HeLa cells assessed as decrease in number of colonies formed at 3 to 6 uM incubated for 9 days by crystal violet staining based microscopic analysis; type: functional, cell-based; conditions: dose 3-6 µM, time 9.0 day
Summary of the method: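 HeLa seeded at 1 × 10^3 cells in 6-well plates; after attachment treated at 3 and 6 μM and grown 9 days at 37 °C; fixed in 70% methanol, stained with 0.3% crystal violet, PBS-washed; colonies imaged and counted by image analysis.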

HeLa [9] = experiment: Induction of mitochondrial membrane potential depolarization in human HeLa cells assessed as decrease in JC-1 aggregate to monomer ratio at 7 to 11 uM incubated for 24 hrs by JC-1 staining based fluorescence microscopic analysis; type: functional, cell-based; conditions: dose 7-11 µM
Summary of the method: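 HeLa treated for 24 h, then stained with JC-1 dye; red aggregate and green monomer fluorescence imaged on inverted microscope with FITC filter; aggregate-to-monomer ratio calculated relative to control; mean ± SD; scale bar 50 μm.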

MDA-MB-231 = experiment: Antiproliferative activity against human MDA-MB-231 cells assessed as inhibition of cell growth incubated for 24 hrs by MTT assay; type: functional, cell-based; conditions: MDA-MB-231, 24 h; summary of the method: as §1
HeLa [10] = experiment: Induction of cell cycle arrest in human HeLa cells assessed as proportion of cell accumulation at G2 phase at 7 uM by propidium iodide staining based flow cytometry (reference value: 8.7%); type: functional
HeLa [11] = experiment: Induction of apoptosis in human HeLa cells assessed as proportion of necrotic cells at 11 uM by AnnexinV-FITC/PI staining based FACS analysis (reference value: 3.4%); type: functional
HeLa [12] = experiment: Induction of apoptosis in human HeLa cells assessed as proportion of early apoptotic cells at 7 uM by AnnexinV-FITC/PI staining based FACS analysis (reference value: 4.5%); type: functional
HeLa [13] = experiment: Induction of apoptosis in human HeLa cells assessed as DNA fragmentation at 7 to 11 uM incubated for 24 hrs by ethidium bromide staining based agarose gel electrophoresis analysis; type: functional, cell-based; conditions: dose 7-11 µM
Summary of the method: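 HeLa treated at 7 and 11 μM; genomic DNA isolated by kit, quantified by nanodrop and normalised; run on 0.8% agarose at 80 V, stained with ethidium bromide; laddering imaged by gel documentation.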

HeLa [14] = experiment: Induction of cell cycle arrest in human HeLa cells assessed as proportion of cell accumulation at G2 phase at 11 uM by propidium iodide staining based flow cytometry (reference value: 8.7%); type: functional
HeLa [15] = experiment: Induction of apoptosis in human HeLa cells assessed as proportion of viable cells at 11 uM by AnnexinV-FITC/PI staining based FACS analysis (reference value: 77.7%); type: functional
HeLa [16] = experiment: Induction of apoptosis in human HeLa cells assessed as DNA fragmentation by measuring CH-deformation with enhanced peak at 1420 to 1440 cm^-1 at 7 to 11 uM incubated for 24 hrs by surface-enhanced Raman spectroscopic analysis; type: functional, cell-based; conditions: dose 7-11 µM
Summary of the method: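 DNA isolated from control and 7 or 11 μM-treated HeLa, mixed 8:2 with 40–45 nm gold nanoparticles as SERS substrate, 10 min incubation; confocal Raman with 633 nm laser at 5 mW, 600 g/mm grating, 3 cm−1 resolution, 3 accumulations of 5 s integration.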

HeLa [17] = experiment: Induction of apoptosis in human HeLa cells assessed as increase in number of cells with condensed nucleic acids at 7 to 11 uM incubated for 24 hrs by Hoechst 33342 staining based fluorescence light microscopy; type: functional, cell-based; conditions: dose 7-11 µM
Summary of the method: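 HeLa, 7 × 10^3 cells/well, treated 24 h at 7 and 11 μM; stained with Hoechst 33342 (1 μg mL−1 in PBS); condensed nuclei imaged through DAPI filter on inverted fluorescence microscope.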

HeLa [18] = experiment: Induction of cell cycle arrest in human HeLa cells assessed as proportion of cell accumulation at subG0 phase at 11 uM by propidium iodide staining based flow cytometry (reference value: 7.6%); type: functional

For `C[C@@H](C[C@@H](O)[C@@H]1OC1(C)C)[C@@H]1CC[C@]2(C)C3=CC[C@H]4C(C)(C)C(=O)CC[C@]4(C)[C@H]3CC[C@@]12C`, the IC50 (HeLa [1]) was 11.7 µM, the Activity (HeLa [2]) was “Active” and the IC50 (SiHa) was 16.2 µM. For the same compound, the Activity (HeLa [3]) was 10.1%, the Activity (HeLa [4]) was 50.1% and the Activity (HeLa [5]) was 4.9%. For the same compound, the “fold change (FC)” value (HeLa [6]) was 3, the Activity (HeLa [7]) was 64% and the inhibition (HeLa [8]) was “Dose-dependent-effect”. The Activity (HeLa [9]) was “Active”, the IC50 (MDA-MB-231) was 23.9 µM and the Activity (HeLa [10]) was 5.4%. For the same compound, the Activity (HeLa [11]) was 4.5%, the Activity (HeLa [12]) was 50.9% and the Activity (HeLa [13]) was “Active”. For the same compound, the Activity (HeLa [14]) was 6.2%, the Activity (HeLa [15]) was 29.6% and the Activity (HeLa [16]) was “Active”. The Activity (HeLa [17]) was “Active” and the Activity (HeLa [18]) was 39.5%.

— ChEMBL document CHEMBL6083205, “A comprehensive apoptotic assessment of niloticin in cervical cancer cells: a tirucallane-type triterpenoid from Aphanamixis polystachya (Wall.) Parker” (RSC Med Chem, 2024)
